From PMC2905675 (Cell, 2010)
“Also recorded” adds a separate entry of the source. Where two headings read alike, the source gives them in different places. No end group written: not given here.

Columns and labels:
rat TRPV1 [1] = biological target: T1, rat TRPV1 (Rattus norvegicus, UniProt O35433); experiment: Whole-cell patch-clamp recording from TRPV1-expressing HEK293 cells; type: cell-based
[2] = tested on: capsaicin-sensitive trigeminal neurons; experiment: Whole cell patch clamp recordings from capsaicin-sensitive trigeminal neurons; type: cell-based, mouse; details: capsaicin 1 μM
TRPV1 = type: cell-based, rat; details: outside-out patches containing a single functional TRPV1 channel; capsaicin 1 μM
rat TRPV1 (A657P) = experiment: Whole cell patch clamp, HEK293 cells expressing rat TRPV1; type: cell-based; details: +80 mV
[3] = tested on: X. laevis frog TRPV1 (xTRPV1); experiment: Two-electrode voltage clamp, Xenopus oocytes expressing wild type frog TRPV1; type: cell-based; details: +80 mV
In short: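 Frog TRPV1 coding sequence cloned from trigeminal and dorsal root ganglion RNA. cRNA made by T7 transcription; stage V–VI oocytes injected with 3–50 ng per oocyte and recorded 3-7 days later in normal frog Ringer's buffered with HEPES (pH 7.4) or MES (pH 5.5). Toxins expressed recombinantly in E. coli, His tag removed by TEV protease, concentration set from predicted 280 nm extinction coefficient.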

rat TRPV1 [4] = biological target: T1, rat TRPV1; experiment: Calcium imaging dose-response in TRPV1-expressing HEK293 cells; type: cell-based; details: ruthenium red 10 μM co-applied
FLAG-TRPV1 (rat) (rat) [5] = biological target: FLAG-TRPV1 (rat) (rat) (UniProt O35433)
FLAG-TRPV1 (rat) (rat), sequence (O35433 whole entry): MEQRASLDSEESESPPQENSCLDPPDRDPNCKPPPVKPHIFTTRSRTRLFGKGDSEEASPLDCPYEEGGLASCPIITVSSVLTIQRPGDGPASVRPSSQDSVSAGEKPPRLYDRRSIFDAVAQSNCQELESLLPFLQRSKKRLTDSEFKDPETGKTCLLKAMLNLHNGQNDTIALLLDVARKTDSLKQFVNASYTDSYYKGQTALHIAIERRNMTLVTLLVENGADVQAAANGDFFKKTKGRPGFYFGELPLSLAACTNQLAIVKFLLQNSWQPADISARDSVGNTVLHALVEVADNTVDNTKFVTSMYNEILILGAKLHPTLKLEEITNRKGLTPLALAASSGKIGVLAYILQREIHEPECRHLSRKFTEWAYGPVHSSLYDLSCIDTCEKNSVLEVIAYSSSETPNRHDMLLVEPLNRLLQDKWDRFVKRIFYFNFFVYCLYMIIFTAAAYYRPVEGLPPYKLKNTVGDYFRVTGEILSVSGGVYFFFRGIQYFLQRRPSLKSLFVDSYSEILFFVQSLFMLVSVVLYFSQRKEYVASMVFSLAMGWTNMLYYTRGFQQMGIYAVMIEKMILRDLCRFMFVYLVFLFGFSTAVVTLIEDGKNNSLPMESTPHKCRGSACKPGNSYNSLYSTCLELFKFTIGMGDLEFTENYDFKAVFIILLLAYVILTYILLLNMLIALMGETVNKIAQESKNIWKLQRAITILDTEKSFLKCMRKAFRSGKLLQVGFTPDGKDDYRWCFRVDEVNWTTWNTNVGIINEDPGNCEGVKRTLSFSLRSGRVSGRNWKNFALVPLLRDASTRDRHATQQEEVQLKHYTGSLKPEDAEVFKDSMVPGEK

rat Kv2.1 F274R = type: cell-based; details: VaTx1 20 μM; n = 3-5 cells per trace
rat Kv2.1 E277K = type: cell-based; details: VaTx1 20 μM; n = 3-5 cells per trace
rat Kv2.1 I273Y = type: cell-based; details: VaTx1 20 μM; n = 3-5 cells per trace
FLAG-TRPV1 (rat) (rat) [6] = biological target: FLAG-TRPV1 (rat) (rat) (UniProt O35433); remark: listed apart in the source

T1 sequence (O35433 whole entry): as above
recombinant DkTx, sequence (P0CH43 whole entry): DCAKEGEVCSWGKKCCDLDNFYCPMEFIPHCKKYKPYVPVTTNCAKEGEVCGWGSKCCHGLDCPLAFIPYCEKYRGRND
native DkTx (double-knot toxin), sequence (P0CH43 whole entry): as above

## COc1cc(CNC(=O)CCCC/C=C/C(C)C)ccc1O [capsaicin]
Rat TRPV1 [1]
  τoff, time constant of current decay on washout: 0.17 min
[2]
  time for evoked currents to return to baseline after washout: ≤ 10 s
TRPV1
  unitary conductance of single channel events: 118 pS
Rat TRPV1 (A657P); DkTx 2 μM, VaTx3 2 μM, capsaicin 1 μM
  sensitivity of rat TRPV1 (A657P): retained sensitivity
[3]
  sensitivity of frog TRPV1 (xTRPV1): responds

## N.N.N.N.N.N.N.N.N.N.N.N.N.N.[Cl-].[Cl-].[Cl-].[Cl-].[Cl-].[Cl-].[O-2].[O-2].[Ru+3].[Ru+3].[Ru+4] [ruthenium red]
Rat TRPV1 [4]
  effect on DkTx-evoked calcium increases: inhibits toxin-evoked responses

## K1 (Knot 1, N-terminal ICK peptide of DkTx-HYR)
FLAG-TRPV1 (rat) (rat) [5]
  EC50 of TRPV1 activation, calcium imaging of TRPV1-expressing HEK293 cells: 8.9 µM

## K2 (Knot 2, C-terminal ICK peptide of DkTx-HYR)
FLAG-TRPV1 (rat) (rat) [5]
  EC50 of TRPV1 activation, calcium imaging of TRPV1-expressing HEK293 cells: 0.97 µM

## VaTx1: vanillotoxin, ICK peptide from the Trinidad Chevron tarantula (Psalmopoeus cambridgei) that activates TRPV1 and inhibits Kv2.1 (SECRWFMGGCDSTLDCCKHLSCKMGLYYCAWDGTF; ends and bridges not checked; cysteine pairing not given here)
Rat TRPV1 [1]; VaTx1 100 μM, whole cell patch clamp, +80 mV
  activation of wild type rat TRPV1 currents: activation
Rat TRPV1 (A657P); VaTx1 100 μM
  VaTx1 activation of TRPV1 (A657P): abolished
Rat Kv2.1 F274R
  effect of F274R mutation on VaTx1-mediated inhibition of Kv2.1: eliminated VaTx1-mediated inhibition
Rat Kv2.1 E277K
  effect of E277K mutation on VaTx1-mediated inhibition of Kv2.1: eliminated VaTx1-mediated inhibition
Rat Kv2.1 I273Y
  effect of I273Y mutation on VaTx1-mediated inhibition of Kv2.1: modest effect; also recorded: no substantial effect

## native DkTx (double-knot toxin) (from UniProt P0CH43 1-79) (peptide)
FLAG-TRPV1 (rat) (rat) [6]
  EC50 of TRPV1 activation, calcium imaging of TRPV1-expressing HEK293 cells: 0.23 µM

## recombinant DkTx (from UniProt P0CH43 1-79) (peptide)
FLAG-TRPV1 (rat) (rat) [6]
  EC50 of TRPV1 activation, calcium imaging of TRPV1-expressing HEK293 cells: 0.14 µM
